According to ChEMBL document CHEMBL1147748, “Overlapping, nonidentical binding sites of different classes of nonpeptide antagonists for the human gonadotropin-releasing hormone receptor” (J Med Chem, 2006):

What was measured:
[1] = biological target: Gonadotropin-releasing hormone receptor (Homo sapiens, UniProt P30968, D293E); assay: Displacement of [125I]-His5, D-Tyr6]GnRH from mutant GnRHR, GnRHR D293E
Procedure, shortened: (§1)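 Human GnRH-R (wild type or site-directed point mutant) was transiently expressed in COS-7 cells by electroporation, with cells cultured 36-48 h before membranes were prepared. Membranes (5-20 µg per point) were incubated 2 h at room temperature with 0.3 nM tracer and varying competitor in HEPES pH 7.5, 150 mM NaCl, 0.1% BSA, then filtered and counted.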

[2] = biological target: Gonadotropin-releasing hormone receptor (Homo sapiens, UniProt P30968, L300V); assay: Displacement of [125I]-His5, D-Tyr6]GnRH from mutant GnRHR, GnRHR L300V; procedure, shortened: as §1
[3] = biological target: Gonadotropin-releasing hormone receptor (Homo sapiens, UniProt P30968, D302N); assay: Displacement of [125I]-His5, D-Tyr6]GnRH from mutant GnRHR, GnRHR D302N; procedure, shortened: as §1
[4] = biological target: Gonadotropin-releasing hormone receptor (Homo sapiens, UniProt P30968, F309L); assay: Displacement of [125I]-His5, D-Tyr6]GnRH from mutant GnRHR, GnRHR F309L; procedure, shortened: as §1
[5] = biological target: Gonadotropin-releasing hormone receptor (Homo sapiens, UniProt P30968, H182A); assay: Displacement of [125I]-His5, D-Tyr6]GnRH from mutant GnRHR, GnRHR H182A; procedure, shortened: as §1
[6] = biological target: Gonadotropin-releasing hormone receptor (Homo sapiens, UniProt P30968, H182E); assay: Displacement of [125I]-His5, D-Tyr6]GnRH from mutant GnRHR, GnRHR H182E; procedure, shortened: as §1
[7] = biological target: Gonadotropin-releasing hormone receptor (Homo sapiens, UniProt P30968, Q189E); assay: Displacement of [125I]-His5, D-Tyr6]GnRH from mutant GnRHR, GnRHR Q189E; procedure, shortened: as §1
[8] = biological target: Gonadotropin-releasing hormone receptor (Homo sapiens, UniProt P30968, S203K); assay: Displacement of [125I]-His5, D-Tyr6]GnRH from mutant GnRHR, GnRHR S203K
[9] = biological target: Gonadotropin-releasing hormone receptor (Homo sapiens, UniProt P30968, E111A); assay: Displacement of [125I]-His5, D-Tyr6]GnRH from mutant GnRHR, GnRHR E111A; procedure, shortened: as §1
[10] = biological target: Gonadotropin-releasing hormone receptor (Homo sapiens, UniProt P30968, Q208D); assay: Displacement of [125I]-His5, D-Tyr6]GnRH from mutant GnRHR, GnRHR Q208D
[11] = biological target: Gonadotropin-releasing hormone receptor (Homo sapiens, UniProt P30968, Q208E); assay: Displacement of [125I]-His5, D-Tyr6]GnRH from mutant GnRHR, GnRHR Q208E
Sequence of Gonadotropin-releasing hormone receptor (Homo sapiens, UniProt P30968, Q208E) (P30968 whole entry Q208E): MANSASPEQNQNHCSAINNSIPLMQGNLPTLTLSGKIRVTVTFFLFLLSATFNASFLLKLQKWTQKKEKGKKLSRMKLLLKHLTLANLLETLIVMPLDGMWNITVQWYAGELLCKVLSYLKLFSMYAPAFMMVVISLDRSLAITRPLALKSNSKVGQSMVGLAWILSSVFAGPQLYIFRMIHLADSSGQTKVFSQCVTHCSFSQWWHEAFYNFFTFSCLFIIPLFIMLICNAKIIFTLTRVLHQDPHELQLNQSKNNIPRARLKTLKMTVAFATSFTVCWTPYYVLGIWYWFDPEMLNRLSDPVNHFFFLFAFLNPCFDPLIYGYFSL

Sequence of Gonadotropin-releasing hormone receptor (Homo sapiens, UniProt P30968, Q189E) (P30968 whole entry Q189E): as the sequence (P30968 whole entry Q208E) above, with Q189E, E208Q counted along it
Sequence of Gonadotropin-releasing hormone receptor (Homo sapiens, UniProt P30968, H182E) (P30968 whole entry H182E): as the sequence (P30968 whole entry Q208E) above, with H182E, E208Q counted along it
Sequence of Gonadotropin-releasing hormone receptor (Homo sapiens, UniProt P30968, H182A) (P30968 whole entry H182A): as the sequence (P30968 whole entry Q208E) above, with H182A, E208Q counted along it
Sequence of Gonadotropin-releasing hormone receptor (Homo sapiens, UniProt P30968, L300V) (P30968 whole entry L300V): as the sequence (P30968 whole entry Q208E) above, with E208Q, L300V counted along it
Sequence of Gonadotropin-releasing hormone receptor (Homo sapiens, UniProt P30968, S203K) (P30968 whole entry S203K): as the sequence (P30968 whole entry Q208E) above, with S203K, E208Q counted along it
Sequence of Gonadotropin-releasing hormone receptor (Homo sapiens, UniProt P30968, Q208D) (P30968 whole entry Q208D): as the sequence (P30968 whole entry Q208E) above, with E208D counted along it
Sequence of Gonadotropin-releasing hormone receptor (Homo sapiens, UniProt P30968, F309L) (P30968 whole entry F309L): as the sequence (P30968 whole entry Q208E) above, with E208Q, F309L counted along it
Sequence of Gonadotropin-releasing hormone receptor (Homo sapiens, UniProt P30968, D293E) (P30968 whole entry D293E): as the sequence (P30968 whole entry Q208E) above, with E208Q, D293E counted along it
Sequence of Gonadotropin-releasing hormone receptor (Homo sapiens, UniProt P30968, E111A) (P30968 whole entry E111A): as the sequence (P30968 whole entry Q208E) above, with E111A, E208Q counted along it
Sequence of Gonadotropin-releasing hormone receptor (Homo sapiens, UniProt P30968, D302N) (P30968 whole entry D302N): as the sequence (P30968 whole entry Q208E) above, with E208Q, D302N counted along it

Row | IC50 [1] [nM] | IC50 [2] [nM] | IC50 [3] [nM] | IC50 [4] [nM] | IC50 [5] [nM] | IC50 [6] [nM] | IC50 [7] [nM] | IC50 [8] [nM] | IC50 [9] [nM] | IC50 [10] [nM] | IC50 [11] [nM] | Structure (SMILES)
1 | 27.2 | 164 | 27.3 | 60.1 | 3.7 | 7.6 | 15.7 | 14.6 | 5.4 | 16.2 | 6 | COc1c(C)cc(-c2[nH]c3ccc(C(C)(C)C(=O)N(CC(C)C)CC(C)C)cc3c2[C@H](C)CNCCc2ccccc2)cc1C
2 | 6.1 | 6.5 | 16.5 | 37.7 | 6.6 | 3.6 | 16.7 | 3.1 | 4.6 | 10.1 | 15 | CC(C)C[C@H](NC(=O)[C@@H](Cc1ccc(O)cc1)NC(=O)[C@H](Cc1c[nH]cn1)NC(=O)[C@H](CO)NC(=O)[C@H](Cc1c[nH]c2ccccc12)NC(=O)[C@H](Cc1c[nH]cn1)NC(=O)[C@@H]1CCC(=O)N1)C(=O)N[C@@H](CCCN=C(N)N)C(=O)N1CCC[C@H]1C(=O)NCC(N)=O
